Inhibition data for 14 compounds are collected here from ChEMBL document CHEMBL3045248, “Stereoselective synthesis and antifungal activities of (E)-alpha-(methoxyimino)benzeneacetate derivatives containing 1,3,5-substituted pyrazole ring” (2006).

What all share (assay type): functional
Experiment [1] has as its system Botryosphaeria berengeriana. As to the kind of experiment: Fungicidal activity against Botryosphaeria berengeriana assessed as inhibition of mycelial elongation at 50 ug/mL incubated for 48 hr. The procedure, abridged: (§1)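 Poisoned-food plate assay on potato glucose agar: DMF stock of 500 mg/L mixed 1:9 into molten medium at 50 °C, poured and set, then seeded with a 4 mm mycelial disk. Plates inverted, incubated 28 °C for 48 h. Water as blank control. Colony radius (mm) measured, triplicate; inhibition I = [(C − T)/C] × 100% versus control radius. Field isolates from crops.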

The test system of another experiment is Fusarium graminearum. Nature of the experiment: Fungicidal activity against Fusarium graminearum assessed as inhibition of mycelial elongation at 50 ug/mL incubated for 48 hr. The procedure, abridged:
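Field isolate of G. zeae taken from crops. A 500 mg/L DMF stock (1 mL) was mixed with 9 mL molten potato glucose agar at 50 °C and poured into plates. A 4 mm mycelial disk was placed on each plate, which was inverted and kept at 28 °C for 48 h. Water served as the blank. Colony radius was measured in triplicate, and inhibition was calculated as (C−T)/C×100%.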

Another experiment deals with Rhizoctonia solani. Nature of the experiment: Fungicidal activity against Rhizoctonia solani assessed as inhibition of mycelial elongation at 50 ug/mL incubated for 48 hr. The essentials: as §1
The subject of another experiment is Botrytis cinerea. As to the kind of experiment: Fungicidal activity against Botryotinia fuckeliana assessed as inhibition of mycelial elongation at 50 ug/mL incubated for 48 hr. The procedure, abridged:
as §1

In the next experiment the test system is Bipolaris maydis. Nature of the experiment: Fungicidal activity against Cochliobolus heterostrophus assessed as inhibition of mycelial elongation at 50 ug/mL incubated for 48 hr. The procedure, abridged:
as §1

Usually inhibition stands for the drop in the measured response relative to a control, in per cent. As to `CO/N=C(/C(=O)OC)c1ccccc1CO/N=C/c1c(C)nn(C)c1Oc1ccc(F)cc1`, the inhibition at 50 µg/mL in experiment [1] came to 100%; with Fusarium graminearum, 59.4%; in the experiment on Rhizoctonia solani, 90.2%; in the experiment with Botrytis cinerea, 88.5%; with Bipolaris maydis it was 86.4%.

For the compound `CO/N=C(/C(=O)OC)c1ccccc1CO/N=C/c1c(C)nn(C)c1Oc1ccc(Cl)cc1`, the inhibition at 50 µg/mL in experiment [1] worked out at 92.6%; in the experiment on Fusarium graminearum, 80%; with Rhizoctonia solani, 100%; in the experiment on Botrytis cinerea, 100%; in the experiment with Bipolaris maydis it was 92.9%.

In the case of `CO/N=C(/C(=O)OC)c1ccccc1CO/N=C/c1c(C)nn(C)c1Oc1cccc(C)c1`, the inhibition at 50 µg/mL in experiment [1] worked out at 100%; in the experiment with Fusarium graminearum, 96.9%; with Rhizoctonia solani it was 88%; with Botrytis cinerea, 80.8%; with Bipolaris maydis, 81.8%.

As to `CCOc1c(/C=N/OCc2ccccc2/C(=N\OC)C(=O)OC)c(C)nn1C`, the inhibition at 50 µg/mL worked out at 100% in experiment [1]; 90.5% in the experiment with Fusarium graminearum; 92.5% with Rhizoctonia solani; 96.8% in the experiment on Botrytis cinerea; 92.6% with Bipolaris maydis.

As for `CO/N=C(/C(=O)OC)c1ccccc1CO/N=C/c1c(C)nn(C)c1OCC(F)(F)F`, the inhibition at 50 µg/mL in experiment [1] was found to be 95.5%; in the experiment on Fusarium graminearum, 80%; with Rhizoctonia solani it was 91.8%; in the experiment with Botrytis cinerea, 100%; in the experiment with Bipolaris maydis, 90.9%.

In the case of `CCCOc1c(/C=N/OCc2ccccc2/C(=N\OC)C(=O)OC)c(C)nn1C`, the inhibition at 50 µg/mL is 93.8% in experiment [1]; 78.4% in the experiment with Fusarium graminearum; 87.8% in the experiment on Rhizoctonia solani; 87.1% in the experiment on Botrytis cinerea; 85% with Bipolaris maydis.

Take `CO/N=C(/C(=O)OC)c1ccccc1CO/N=C/c1c(C)nn(C)c1Oc1cccc([N+](=O)[O-])c1`: the inhibition at 50 µg/mL in experiment [1] is 77.8%; with Fusarium graminearum, 62.9%; with Rhizoctonia solani, 91.6%; with Botrytis cinerea, 98.8%; with Bipolaris maydis, 64.3%.

Regarding `CO/N=C(/C(=O)OC)c1ccccc1CO/N=C/c1c(C)nn(C)c1Oc1ccc(C)cc1`, the inhibition at 50 µg/mL was determined as 88.2% in experiment [1]; 50% in the experiment on Fusarium graminearum; 90.2% in the experiment with Rhizoctonia solani; 80.8% in the experiment with Botrytis cinerea; 72.7% in the experiment with Bipolaris maydis.

On to `CO/N=C(/C(=O)OC)c1ccccc1CO/N=C/c1c(C)nn(C)c1Oc1ccccc1C`, for which the inhibition at 50 µg/mL was found to be 76.5% in experiment [1]; 53.1% in the experiment with Fusarium graminearum; 83.7% with Rhizoctonia solani; 80.8% with Botrytis cinerea; 72.7% with Bipolaris maydis.

Regarding `CO/N=C(/C(=O)OC)c1ccccc1CO/N=C/c1c(C)nn(C)c1OC`, the inhibition at 50 µg/mL in experiment [1] worked out at 100%; with Fusarium graminearum, 79.4%; with Rhizoctonia solani, 82.7%; with Botrytis cinerea, 85.4%; in the experiment with Bipolaris maydis it was 86.7%.

Consider `CO/N=C(/C(=O)OC)c1ccccc1CO/N=C/c1c(C)nn(C)c1Oc1cccc(C(F)(F)F)c1`, for which the inhibition at 50 µg/mL in experiment [1] is 88.2%; with Fusarium graminearum, 68.8%; in the experiment with Rhizoctonia solani, 83.7%; in the experiment with Botrytis cinerea, 92.3%; in the experiment on Bipolaris maydis it was 68.2%.

On to `CO/N=C(/C(=O)OC)c1ccccc1COc1ccccc1C` [KRESOXIM-METHYL], for which the inhibition at 50 µg/mL in experiment [1] worked out at 98.5%; in the experiment on Fusarium graminearum, 96.8%; with Rhizoctonia solani, 66.1%; in the experiment on Botrytis cinerea, 97.2%; in the experiment on Bipolaris maydis, 90.6%.

Turning to `CO/N=C(/C(=O)OC)c1ccccc1CO/N=C/c1c(C)nn(C)c1Oc1ccc(Cl)cc1Cl`, the inhibition at 50 µg/mL in experiment [1] stood at 96.3%; in the experiment with Fusarium graminearum, 88.6%; in the experiment with Rhizoctonia solani, 99%; in the experiment on Botrytis cinerea it was 100%; in the experiment on Bipolaris maydis, 92.9%.

For `CO/N=C(/C(=O)OC)c1ccccc1CO/N=C/c1c(C)nn(C)c1Oc1ccccc1F`, the inhibition at 50 µg/mL in experiment [1] came to 88.2%; with Fusarium graminearum, 50%; in the experiment on Rhizoctonia solani, 83.7%; with Botrytis cinerea, 84.6%; in the experiment on Bipolaris maydis it was 68.2%.
